The source of these data is ChEMBL document CHEMBL2169863, “Discovery, structure-activity relationship, and biological evaluation of noninhibitory small molecule chaperones of glucocerebrosidase” (J Med Chem, 2012).

The target of series [1] is T1, Lysosomal acid glucosylceramidase (Homo sapiens, UniProt P04062, N409S). In words: Inhibition of glucocerebrosidase N370S mutant in Gaucher patient spleen homogenate using 4-methylumbellifereno-Glc as substrate incubated for 5 mins prior to substrate addition measured after 30 to 45 mins by fluorimetric analysis.
The nature of series [2]: Activation of alpha-galactosidase using 4-MU-alpha-galactose as substrate.
The target in series [3] is Lysosomal alpha-glucosidase (Homo sapiens) (UniProt P10253). The experiment in a line: Activation of alpha-glucosidase using 4-MU-alpha-glucose as substrate.
Series [4] addresses T2, Lysosomal acid glucosylceramidase (Homo sapiens) (UniProt P04062).
T2 sequence (whole entry): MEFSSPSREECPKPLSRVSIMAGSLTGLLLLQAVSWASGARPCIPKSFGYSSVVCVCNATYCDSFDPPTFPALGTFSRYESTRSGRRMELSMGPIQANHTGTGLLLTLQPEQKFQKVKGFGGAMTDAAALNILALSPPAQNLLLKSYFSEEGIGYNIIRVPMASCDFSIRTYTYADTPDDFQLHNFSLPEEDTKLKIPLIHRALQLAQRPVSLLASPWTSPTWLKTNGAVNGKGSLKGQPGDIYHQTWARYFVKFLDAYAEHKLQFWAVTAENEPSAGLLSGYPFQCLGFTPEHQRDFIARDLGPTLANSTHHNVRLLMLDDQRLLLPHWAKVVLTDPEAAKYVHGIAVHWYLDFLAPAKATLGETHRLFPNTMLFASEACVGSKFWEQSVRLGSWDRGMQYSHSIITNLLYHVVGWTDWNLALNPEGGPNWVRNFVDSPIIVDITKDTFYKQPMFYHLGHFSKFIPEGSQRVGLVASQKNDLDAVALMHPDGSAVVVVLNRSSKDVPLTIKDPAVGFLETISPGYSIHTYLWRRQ
In words: Ratio of half-maximal activation concentration for wild type glucocerebrosidase to half-maximal activation concentration for wild type glucocerebrosidase in human spleen homogenate. It is filed as tissue-based.

The species entered for series [5] is Homo sapiens. In words: Ratio of half-maximal activation concentration for glucocerebrosidase N370S (unknwon origin) to half-maximal activation concentration for glucocerebrosidase N370S in Gaucher patient spleen homogenate. The series is classed as tissue-based.
Series [6] concerns the target T2, Lysosomal acid glucosylceramidase (Homo sapiens). The experiment in a line: Activation of wild type glucocerebrosidase using resorufin beta-D-glucopyranoside as substrate incubated for 5 mins prior to substrate addition measured after 30 to 45 mins by fluorimetric analysis. A digest of the protocol: (§1)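 Purified recombinant enzyme at 5 nM final: wt in citrate/KH₂PO₄ pH 5.9, N370S at pH 7, with 0.01% Tween-20. Compound was preincubated 5 min at room temperature. Resorufin β-D-glucopyranoside was 15 μM final for 30−45 min at 37 °C, stopped with Tris-HCl pH 8.0. Read-out was fluorescence at Ex 573/Em 610 nm.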

Series [7] relates to T3, Lysosomal acid glucosylceramidase (Homo sapiens), P04062 [N409S].
T3 sequence (whole entry): T2 sequence (whole entry) with N409S
In words: Activation of glucocerebrosidase N370S mutant using resorufin beta-D-glucopyranoside as substrate incubated for 5 mins prior to substrate addition measured after 30 to 45 mins by fluorimetric analysis. A digest of the protocol: as §1

For series [8], the target named is T2, Lysosomal acid glucosylceramidase (Homo sapiens). The experiment in a line: Activation of wild type glucocerebrosidase in human spleen homogenate using resorufin beta-D-glucopyranoside as substrate incubated for 5 mins prior to substrate addition measured after 30 to 45 mins by fluorimetric analysis. The series is classed as tissue-based. Summed up:
(§2)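 Spleen homogenate (27 μg final) in pH 5 citrate/phosphate buffer with 0.01% Tween-20. Compound was titrated 0.5 nM to 58 μM and preincubated 5 min at room temperature. Resorufin β-D-glucopyranoside was 15 μM final, incubated 30−45 min at 37 °C and stopped with 1 M Tris-HCl pH 8.0. Read-out was fluorescence at Ex 573/Em 610 nm.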

Series [9] concerns T3, Lysosomal acid glucosylceramidase (Homo sapiens), P04062 [N409S]. In words: Activation of glucocerebrosidase N370S mutant in Gaucher patient spleen homogenate using resorufin beta-D-glucopyranoside as substrate incubated for 5 mins prior to substrate addition measured after 30 to 45 mins by fluorimetric analysis. It is filed as tissue-based. Summed up: as §2
The test system is the same in series [10]. The experiment in a line: Activation of glucocerebrosidase N370S mutant in Gaucher patient spleen homogenates using 4-methylumbelliferone-Glc as substrate assessed as half-maximal activation concentration incubated for 5 mins prior to substrate addition measured after 30 to 45 mins by fluorimetric analysis. It is filed as tissue-based. Summed up: (§3)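 Spleen homogenate (27 μg final) in pH 5 citrate/phosphate buffer with KCl, NaCl, MgCl₂ and 0.01% Tween-20. Compound was titrated 0.5 nM to 58 μM and preincubated 5 min at room temperature. Reaction used 1 mM 4MU-Glc for 30−45 min at 37 °C and was stopped with NaOH/glycine pH 10. Read-out was fluorescence at Ex 365/Em 440 nm. AC₅₀ is the average of N = 2.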

For series [11] the test system is unchanged. The experiment in a line: Activation of glucocerebrosidase N370S mutant using 4-methylumbelliferone-beta-Glc as substrate incubated for 5 mins prior to substrate addition measured after 30 to 45 mins by HPLC analysis. A digest of the protocol:
(§4)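 N370S/N370S patient spleen homogenate at 140 μg/well. Compound was tested at 9 concentrations, 1:2 dilutions from 50 μM. Substrate was 2 mM 4MU-Glc or the C12-BODIPY substrate at 25 μM; other conditions as the plate assay. Stopped reactions were separated on C18 HPLC with fluorescence detection: 4MU at 365/440 nm, C12-BODIPY-Cer at 506/540 nm.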

The test system is the same in series [12]. In words: Activation of glucocerebrosidase N370S mutant using C12-BODIPY-GlcCer as substrate assessed as half-maximal activation concentration incubated for 5 mins prior to substrate addition measured after 30 to 45 mins by HPLC analysis. A digest of the protocol: as §4
The test system is the same in series [13]. In words: Activation of Glucocerebrosidase N370S/N370S mutant translocation to lysosome in Gaucher patient dermal fibroblasts incubated for 6 days by LAMP2 colocalization-based laser scanning confocal microscopic analysis relative to vehicle-treated control. Summed up:
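N370S/N370S Gaucher dermal fibroblasts were treated 6 days at 1, 5 or 25 μM, with DMSO vehicle control. Cells were fixed in 3% paraformaldehyde, permeabilized with Triton-X and stained with anti-GCase R386 (Alexa555), anti-LAMP-2 (Alexa488) and DAPI. Confocal imaging used constant laser settings, scoring GCase/LAMP-2 colocalization.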

Series [14] addresses T2, Lysosomal acid glucosylceramidase (Homo sapiens). The experiment in a line: Activation of wild type glucocerebrosidase using 4methylumbelliferone-Glc as substrate assessed as half-maximal activation concentration incubated for 5 mins prior to substrate addition measured after 30 to 45 mins by fluorimetric analysis. A digest of the protocol:
(§5)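 Purified recombinant enzyme at 5 nM final: wt in citrate/KH₂PO₄ pH 5.9, N370S at pH 7, both with 0.01% Tween-20. Compound was titrated 0.5 nM to 58 μM and preincubated 5 min at room temperature. Reaction used 1 mM 4MU-Glc for 30−45 min at 37 °C and was stopped at pH 10. Read-out was fluorescence at Ex 365/Em 440 nm.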

For series [15], the system named is T3, Lysosomal acid glucosylceramidase (Homo sapiens), P04062 [N409S]. The experiment in a line: Activation of glucocerebrosidase N370S mutant using 4methylumbelliferone-Glc as substrate assessed as half-maximal activation concentration incubated for 5 mins prior to substrate addition measured after 30 to 45 mins by fluorimetric analysis. Summed up: as §5
Series [16] addresses T2, Lysosomal acid glucosylceramidase (Homo sapiens). In words: Activation of wild type glucocerebrosidase in human spleen homogenate using 4methylumbelliferone-Glc as substrate assessed as half-maximal activation concentration incubated for 5 mins prior to substrate addition measured after 30 to 45 mins by fluorimetric analysis. The series is classed as tissue-based. A digest of the protocol: as §3

Series [17] has as its system Liver. The experiment in a line: Metabolic stability in CD1 mouse liver microsomes assessed as compound remaining at 1 uM after 60 mins by LC/MS/MS analysis in absence of NADPH. The series is classed as ADME, Microsome. Conditions: 1 h. Summed up: (§6)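 Compound at 1 μM was incubated in duplicate with CD-1 mouse liver microsomes at 37 °C in 100 mM potassium phosphate pH 7.4 with 3 mM MgCl₂, with or without 2 mM NADPH, for 60 min. Reaction was quenched in cold acidified MeCN with internal standard. Parent was quantified by LC−MS/MS as percent of time zero.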

Series [18] has as its system Liver. The experiment in a line: Metabolic stability in CD1 mouse liver microsomes assessed as compound remaining at 1 uM after 60 mins by LC/MS/MS analysis in presence of NADPH. It is filed as ADME, Microsome. The conditions noted are these: 1 h. Summed up:
as §6
(Liver microsomes are a subcellular fraction often used to study metabolism.)

The target of series [19] is T4, Lysosomal acid glucosylceramidase (Homo sapiens, UniProt P04062).
T4 sequence (P04062 whole entry): T2 sequence (whole entry)
The experiment in a line: Inhibition of wild type glucocerebrosidase in human spleen homogenate using 4-methylumbellifereno-Glc as substrate incubated for 5 mins prior to substrate addition measured after 20 mins by fluorimetric analysis. It is filed as tissue-based.

Series [20] addresses T1, Lysosomal acid glucosylceramidase. In words: Inhibition of glucocerebrosidase N370S mutant using 4-methylumbellifereno-Glc as substrate incubated for 5 mins prior to substrate addition measured after 20 mins by fluorimetric analysis.
The target of series [21] is T4, Lysosomal acid glucosylceramidase. In words: Inhibition of wild type glucocerebrosidase using 4-methylumbellifereno-Glc as substrate incubated for 5 mins prior to substrate addition measured after 20 mins by fluorimetric analysis.
Series [22] deals with T1, Lysosomal acid glucosylceramidase. The experiment in a line: Inhibition of glucocerebrosidase N370S mutant in Gaucher patient spleen homogenate using 4-methylumbellifereno-Glc as substrate incubated for 5 mins prior to substrate addition measured after 20 mins by fluorimetric analysis. It is filed as tissue-based.

Positions count from the first letter of the chain named. Calls of active or inactive are those of the source. Unless noted, the calls are words filed in the database; no cut-off is given here.

Consider `CCc1nnc(NC(=O)c2ccc(NS(=O)(=O)c3ccccc3)cc2)s1`, for which the IC50 (as a rule, the midpoint of a concentration-inhibition curve) in series [1] is given as “Not Active”.
Consider `CCc1ccc(NC(=O)c2cnn3c(C(F)F)cc(C)nc23)cc1`, for which the result in series [2], in series [3], in series [6], in [7], in series [8] and in [9] was inactive. The Ratio in [4] and in series [5] was 3 in each case. Also, the Activity in [10] came to 2.24 µM.
As for `COc1ccc(Cl)cc1Nc1nc(NCCO)nc(N2CCCC2)n1`, the 50% inhibitory concentration (IC50) entry in [1] is reported as “Not Active”.
Turning to `O=C(Nc1ccccc1Sc1ccccc1)c1cnn2c(C(F)F)cc(C3CC3)nc12`, the result in series [2], in series [3], in series [12], in series [6], in series [7] and in series [8] was inactive. For the same compound, in series [9], the outcome was inactive. Further, the Activity entry was “Dose-dependent effect” in [11] and 4.6 µM in series [10]. For the same compound, the Ratio in series [4] and in [5] was 3 in each case.
Consider `Cc1cc(C)n2ncc(C(=O)NCCCCO)c2n1`, for which the result in series [2], in series [3], in [13] and in [10] was inactive.
As for `Cc1cc(C)n2ncc(C(=O)Nc3ccc(Cl)c(Cl)c3)c2n1`, the outcome in series [2], in series [3], in series [6], in [7], in [8] and in series [9] was inactive. Moreover, the Ratio in series [4] and in [5] was 3 throughout. The Activity was determined as 14.1 µM in series [14], 15.9 µM in [15], 4.47 µM in series [16] and 3.66 µM in series [10].
On to `Cc1cc(C)n2ncc(C(=O)Nc3ccc(C(F)(F)F)cc3)c2n1`, for which the outcome in [2], in [3] and in series [12] was inactive. The values for the Activity result in [11] and in [10] were “Dose-dependent effect” and 1.46 µM, respectively. Besides, the values for the Stability in series [17] and in [18] were 100% and 83%, respectively.
In the case of `Cc1cc(C)n2ncc(C(=O)Nc3ccc(Br)cc3)c2n1`, the result in series [2], in series [3] and in [12] was inactive. Also, the Activity entry in series [11] was “Dose-dependent effect”; in series [10] it was 2.06 µM. Besides, the values for the Stability in [17] and in series [18] were 86% and 12%, respectively.
On to `CCC(C)c1ccc(NC(=O)c2cnn3c(C(F)F)cc(C)nc23)cc1` (configuration not stated), for which the result in [2], in series [3], in [6], in [7], in [8] and in [9] was inactive. Also, the Ratio in series [4] and in series [5] was 3 throughout.
`S=C(NCCCc1c[nH]cn1)NCCCN(Cc1ccc(Cl)c(Cl)c1)c1ccc(Br)cn1`: the IC50 in series [19] amounted to 360 nM; in series [20] (read-out: IC50) it was 2500 nM; in series [21], 710 nM.
`O=S(=O)(c1ccc2ccccc2c1)N1CCN(c2nc(-c3cccs3)nc3ccccc23)CC1`: the concentration for half-maximal inhibition (IC50) was 330 nM in [22], 280 nM in [19], “Not Active” in series [20] and 8900 nM in series [21].
